# Laboratory results reported in ChEMBL document CHEMBL1122071, “Avermectin acyl derivatives with anthelmintic activity” (1982).
# Assays:
# Type in all cases: functional
# [1] = test system: Trichostrongylus colubriformis; assay: Minimal dose necessary to eliminate > 83% of Trichostrongylus colubriformis infection in gerbils
# [2] = test system: Oesophagostomum columbianum; assay: Anthelmintic efficacy against Oseophagostomum columbianum (Oe. c) in sheep at dose of 0.05 mg/kg administered orally; details: route oral
# In short: (§1)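 Lambs were experimentally infected with mixed gastrointestinal nematodes: Haemonchus contortus, Ostertagia circumcincta, Trichostrongylus axei, T. colubriformis, Cooperia oncophora and Oesophagostomum columbianum. Dosing was oral, in mg/kg, with 3 sheep per dose group. An untreated infected group of 6 sheep served as reference, with worm burdens given as the geometric mean per lamb. Immature (EL4) and adult worms were scored separately.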
# [3] = test system: Oesophagostomum columbianum; assay: Anthelmintic efficacy against Oseophagostomum columbianum (Oe. c) in sheep at dose of 0.025 mg/kg administered orally; details: route oral; in short: as §1
# [4] = test system: Teladorsagia circumcincta; assay: Anthelmintic efficacy against adult Ostertagia circumcincta (O. c) in sheep at dose of 0.025 mg/kg administered orally; details: route oral
# In short: (§2)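 Lambs experimentally infected with mixed gastrointestinal nematodes (H. contortus, O. circumcincta, T. axei, T. colubriformis, C. oncophora, Oe. columbianum) were dosed orally, 1–3 sheep per dose. An untreated infected group of 6 was included, with worm burdens given as the geometric mean number of worms per lamb. Efficacy was scored against adult and, where listed, EL4 stages.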
# [5] = test system: Oesophagostomum columbianum; assay: Anthelmintic efficacy against Oseophagostomum columbianum (Oe. c) in sheep at dose of 0.1 mg/kg administered orally; details: route oral; in short: as §2
# [6] = test system: Trichostrongylus colubriformis; assay: Anthelmintic efficacy against Trichostrongylus colubriformis (T.c) in sheep at dose of 0.025 mg/kg administered orally; details: route oral; in short: as §2
# [7] = test system: Cooperia oncophora; assay: Anthelmintic efficacy against adult Cooperia oncopphora (C.o) in sheep at dose of 0.025 mg/kg administered orally; 0-19%; in short: as §2
# [8] = test system: Cooperia oncophora; assay: Anthelmintic efficacy against adult Cooperia oncopphora (C.o) in sheep at dose of 0.1 mg/kg administered orally; 60-89%; in short: as §2
# [9] = test system: Teladorsagia circumcincta; assay: Anthelmintic efficacy against immature (EL4) Ostertagia circumcincta (O. c) in sheep at dose of 0.1 mg/kg administered orally; 60-89%
# [10] = test system: Haemonchus contortus; assay: Anthelmintic efficacy against adult Haemonchus contortus (H.c) in sheep at dose of 0.1 mg/kg administered orally; details: route oral; in short: as §2
# [11] = test system: Teladorsagia circumcincta; assay: Anthelmintic efficacy against immature (EL4) Ostertagia circumcincta (O. c) in sheep at dose of 0.05 mg/kg administered orally; 0-19%
# [12] = test system: Cooperia oncophora; assay: Anthelmintic efficacy against immature (EL4) Cooperia oncopphora (C.o) in sheep at dose of 0.1 mg/kg administered orally; details: route oral; in short: as §1
# [13] = test system: Haemonchus contortus; assay: Anthelmintic efficacy against adult Haemonchus contortus (H.c) in sheep at dose of 0.05 mg/kg administered orally; details: route oral; in short: as §1
# [14] = test system: Trichostrongylus colubriformis; assay: Anthelmintic efficacy against Trichostrongylus colubriformis in sheep at dose of 0.1 mg/kg administered orally; details: route oral; in short: as §2
# [15] = test system: Trichostrongylus axei; assay: Anthelmintic efficacy against Trichostrongylus axei (T.a) in sheep at dose of 0.05 mg/kg administered orally; details: route oral; in short: as §1
# [16] = test system: Haemonchus contortus; assay: Anthelmintic efficacy against adult Haemonchus contortus (H.c) in sheep at dose of 0.025 mg/kg administered orally; details: route oral; in short: as §1
# [17] = test system: Teladorsagia circumcincta; assay: Anthelmintic efficacy against adult Ostertagia circumcincta (O. c) in sheep at dose of 0.1 mg/kg administered orally; details: route oral; in short: as §2
# [18] = test system: Teladorsagia circumcincta; assay: Anthelmintic efficacy against immature (EL4) Ostertagia circumcincta (O. c) in sheep at dose of 0.025 mg/kg administered orally; details: route oral
# [19] = test system: Cooperia oncophora; assay: Anthelmintic efficacy against immature (EL4) Cooperia oncopphora (C.o) in sheep at dose of 0.025 mg/kg administered orally; details: route oral
# [20] = test system: Teladorsagia circumcincta; assay: Anthelmintic efficacy against adult Ostertagia circumcincta (O. c) in sheep at dose of 0.05 mg/kg administered orally; details: route oral; in short: as §1
# [21] = test system: Trichostrongylus axei; assay: Anthelmintic efficacy against Trichostrongylus axei (T.a) in sheep at dose of 0.025 mg/kg administered orally; 20-59%; in short: as §2
# [22] = test system: Cooperia oncophora; assay: Anthelmintic efficacy against immature (EL4) Cooperia oncopphora (C.o) in sheep at dose of 0.05 mg/kg administered orally; 60-89%
# [23] = test system: Cooperia oncophora; assay: Anthelmintic efficacy against adult Cooperia oncopphora (C.o) in sheep at dose of 0.05 mg/kg administered orally; 0-19%; in short: as §2
# [24] = test system: Trichostrongylus axei; assay: Anthelmintic efficacy against Trichostrongylus axei (T.a) in sheep at dose of 0.1 mg/kg administered orally; details: route oral; in short: as §2
# [25] = test system: Trichostrongylus colubriformis; assay: Anthelmintic efficacy against Trichostrongylus colubriformis (T.c) in sheep at dose of 0.05 mg/kg administered orally; details: route oral; in short: as §1
smiles,measurement,setting,value
CC[C@H](C)[C@H]1O[C@]2(C=C[C@@H]1C)C[C@@H]1C[C@@H](C/C=C(\C)[C@@H](O[C@H]3C[C@@H](OC)[C@@H](O[C@H]4C[C@@H](OC)[C@@H](O[Si](C)(C)C(C)(C)C)[C@H](C)O4)[C@H](C)O3)[C@@H](C)/C=C/C=C3\CO[C@@H]4[C@H](O[Si](C)(C)C(C)(C)C)C(C)=C[C@@H](C(=O)O1)[C@]34O)O2,Dose,[1],>2.5 mg/kg
CC[C@H](C)[C@H]1O[C@]2(C=C[C@@H]1C)C[C@@H]1C[C@@H](C/C=C(\C)[C@@H](O[C@H]3C[C@@H](OC)[C@@H](O[C@H]4C[C@@H](OC)[C@@H](OC(N)=O)[C@H](C)O4)[C@H](C)O3)[C@@H](C)/C=C/C=C3\CO[C@@H]4[C@H](O)C(C)=C[C@@H](C(=O)O1)[C@]34O)O2,Dose,[1],0.025 mg/kg
CCCCCCCC(=O)O[C@H]1[C@H](C)O[C@@H](O[C@H]2[C@H](C)O[C@@H](O[C@@H]3/C(C)=C/C[C@@H]4C[C@@H](C[C@]5(C=C[C@H](C)[C@@H]([C@@H](C)CC)O5)O4)OC(=O)[C@@H]4C=C(C)[C@@H](O)[C@H]5OC/C(=C\C=C\[C@@H]3C)[C@]54O)C[C@H]2OC)C[C@H]1OC,Dose,[1],0.125 mg/kg
CC[C@H](C)[C@H]1O[C@]2(C=C[C@@H]1C)C[C@@H]1C[C@@H](C/C=C(\C)[C@@H](O[C@H]3C[C@@H](OC)[C@@H](O[C@H]4C[C@@H](OC)[C@@H](OC(C)=O)[C@H](C)O4)[C@H](C)O3)[C@@H](C)/C=C/C=C3\CO[C@@H]4[C@H](O)C(C)=C[C@@H](C(=O)O1)[C@]34O)O2,Efficacy,[2],>90%
same,Efficacy,[3],>90%
same,Efficacy,[4],>90%
same,Efficacy,[5],>90%
same,Efficacy,[6],>90%
same,Efficacy,[7],0%
same,Efficacy,[8],60%
same,Efficacy,[9],60%
same,Efficacy,[10],>90%
same,Efficacy,[11],0%
same,Efficacy,[12],>90%
same,Dose,[1],0.031 mg/kg
same,Efficacy,[13],>90%
same,Efficacy,[14],>90%
same,Efficacy,[15],>90%
same,Efficacy,[16],>90%
same,Efficacy,[17],>90%
same,Efficacy,[18],19%
same,Efficacy,[19],89%
same,Efficacy,[20],>90%
same,Efficacy,[21],20%
same,Efficacy,[22],60%
same,Efficacy,[23],0%
same,Efficacy,[24],>90%
same,Efficacy,[25],>90%
CC[C@H](C)[C@H]1O[C@]2(C=C[C@@H]1C)C[C@@H]1C[C@@H](C/C=C(\C)[C@@H](O[C@H]3C[C@@H](OC)[C@@H](O[C@H]4C[C@@H](OC)[C@@H](OC(=O)N(C)C)[C@H](C)O4)[C@H](C)O3)[C@@H](C)/C=C/C=C3\CO[C@@H]4[C@H](O)C(C)=C[C@@H](C(=O)O1)[C@]34O)O2,Dose,[1],0.06 mg/kg
CCC(C)[C@H]1O[C@]2(CC(OC(C)=O)[C@@H]1C)C[C@@H]1C[C@@H](C/C=C(\C)[C@@H](OC3CC(OC)C(OC4CC(OC)C(OC(C)=O)C(C)O4)C(C)O3)[C@@H](C)/C=C/C=C3\COc4cc(C)cc(c43)C(=O)O1)O2 (stereo partly specified),Dose,[1],>2.5 mg/kg
CC[C@H](C)[C@H]1O[C@]2(C=C[C@@H]1C)C[C@@H]1C[C@@H](C/C=C(\C)[C@@H](O[C@H]3C[C@@H](OC)[C@@H](O[C@H]4C[C@@H](OC)[C@@H](O)[C@H](C)O4)[C@H](C)O3)[C@@H](C)/C=C/C=C3\CO[C@@H]4[C@H](OC(C)=O)C(C)=C[C@@H](C(=O)O1)[C@]34O)O2,Dose,[1],0.125 mg/kg
